Most compounds without a hit are left out; they make up all but 3.7% or so of the library.
GASC-1 inh: human JMJD2C demethylase inhibition; GST-JMJD2C(1-420) H3K9me3 demethylation, DELFIA europium; Q9H3R0; AID 2099; inhibition, % at 2.35 µM; 0.069% of 330,000 active;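 active = more than half of a compound's replicate wells show inhibition beyond 50%, single wells judged on their own value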;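 note: signal counts dimethyl H3K9 product captured on neutravidin plate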
SR-BI DiI-HDL act: SR-BI HDL lipid transfer activation. CHO ldlA[mSR-BI] cells, DiI-HDL uptake fluorescence, 3 h; 100 = double the neutral-control signal. activation, % at 12.5 µM. 0.096% of 320,000 active. AID 504775;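 active = mean replicate activation of at least 60% and every replicate at or above 60%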
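System: LDL receptor-deficient CHO ldlA cells overexpressing murine SR-BI | Timing: 3 h uptake period with compound, 37 °C | Medium: HEPES-buffered (25 mM, pH 7.4) F12 plus 0.5% BSA | Dosing: Single-point compound dose | Signal: Bottom-read fluorescence, 550/595 nm | Read-out: Retained DiI signal reflecting DiI-HDL uptake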
FXN GAA850 act: frataxin GAA850 promoter activation; activation, % at 6 µM; HEK293 lucGAA850 FXN promoter luciferase reporter, 24 h; percent of 10 µM SAHA response; AID 540364; 0.56% of 360,000 active;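 active = activation above the average of all compounds screened plus 3 SD, cutoff fixed separately per campaign, cut at about 7.5% in these data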
AHR act: activators of human aryl hydrocarbon receptor; 2.5% of 320,000 active; P35869; AHR-responsive luciferase reporter cells, luminescence; AID 2796; activation, % at 5 µM; in the data active = activation above about 47%
SR-BI HDL uptake: mouse SR-BI HDL lipid transfer inhibition; Q61009; ldlA[mSR-BI] CHO cells, DiI-HDL uptake fluorescence, 3 h; inhibition, % at 12.5 µM; 0.96% of 320,000 active; AID 488896;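 active = mean replicate inhibition of at least 70% and a set share of replicates each scoring 70 or more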
Target sequence (Q61009 whole entry, looked up): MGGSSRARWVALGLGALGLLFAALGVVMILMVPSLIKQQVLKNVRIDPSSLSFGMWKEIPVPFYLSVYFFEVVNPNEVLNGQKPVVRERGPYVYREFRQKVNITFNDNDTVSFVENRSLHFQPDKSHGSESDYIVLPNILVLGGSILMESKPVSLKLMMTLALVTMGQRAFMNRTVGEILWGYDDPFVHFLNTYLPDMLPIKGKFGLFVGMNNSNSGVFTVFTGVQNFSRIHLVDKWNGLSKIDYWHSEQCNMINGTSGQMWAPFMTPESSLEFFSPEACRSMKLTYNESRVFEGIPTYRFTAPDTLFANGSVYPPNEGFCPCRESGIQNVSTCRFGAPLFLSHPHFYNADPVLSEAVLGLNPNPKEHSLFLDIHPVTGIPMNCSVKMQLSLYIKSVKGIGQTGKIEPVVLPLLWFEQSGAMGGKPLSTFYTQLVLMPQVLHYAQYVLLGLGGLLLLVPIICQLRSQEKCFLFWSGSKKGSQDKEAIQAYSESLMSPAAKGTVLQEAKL
A number is an active result; . = inactive; / = not tested or not shown.

SMILES	GASC-1 inh	SR-BI DiI-HDL act	FXN GAA850 act	AHR act	SR-BI HDL uptake
O=C(NNC(=O)c1ccc2ccccc2c1O)NC1CCCCC1	.	/	.	/	90.0
COc1ccc(/C=N/N2CCN(c3ccccc3OC)CC2)cc1OC	.	.	.	.	.
Cc1ccc(-n2c(SCC(N)=O)nc3c(c2=O)C2(CCCC2)Cc2ccccc2-3)cc1	.	.	.	.	.
COc1ccc(C(=O)N/N=C/c2cc(Br)ccc2O)cc1OC	.	.	.	.	120.0
O=C(Cc1ccccc1)Nn1c(O)c(/C=C2\C=Nc3ccccc32)sc1=S	.	.	.	76.2	.
O=C(COC(=O)CCCNC(=O)c1ccc(Cl)cc1)Nc1ccc(Br)cc1	.	.	.	.	.
Cc1ccccc1OCCC(=O)Nc1cc(S(=O)(=O)N2CCOCC2)ccc1OC(C)C	.	.	.	.	.
NC(=O)C1=C(c2ccccc2)c2ccccc2C1=O	/	.	.	/	.
Cc1nc2sccn2c(=O)c1S(=O)(=O)NC(C)c1ccccc1 (configuration not stated)	.	.	.	.	.
Cc1c(CNCCc2ccccc2Cl)c(C(=O)O)c(C)n1-c1ccccc1	.	169.1	.	.	.
CN(CC(=O)Nc1ccccc1C(F)(F)F)C(=O)CC1OC(=O)c2ccccc21 (configuration not stated)	.	.	.	.	.
CCN(CC)c1ccc(/C=N/N2CCN(c3ccccc3OC)CC2)cc1	.	.	.	.	81
CC(C)Nc1ccc(Nc2ccnc3cc4ccccc4cc23)cc1	.	.	.	.	77
Cc1ccc2nc(-c3ccccc3)c(NC(=O)c3ccco3)n2c1	.	.	.	.	.
CCCCc1ccc(NC(=S)Nc2cccnc2)cc1	.	.	.	.	.
Cc1ccccc1C(=O)NC(=S)Nc1sc2c(c1C#N)CCCC2	.	.	.	.	.
COc1ccc(CCN2C(=O)CS/C2=N\NC(=O)c2cccs2)cc1OC	.	.	.	69.1	.
Cc1cnn(C(=O)c2ccccc2Br)c1	85.5	/	/	.	/
Cc1no[n+]([O-])c1COc1cccc(/C=N/Nc2nncn2N)c1	.	.	.	.	.
COc1ccc(NS(=O)(=O)c2cccc(C(=O)OCC(=O)N3CCN(c4ccc(OC)cc4)CC3)c2)cc1	.	.	.	.	.
CC(C)(C)c1ccc(C(=O)CC(Sc2ccc(Cl)cc2)C(=O)O)cc1 (configuration not stated)	.	.	.	.	.
COc1ccccc1C(=O)NNC(=O)c1ccc2ccccc2c1O	/	/	.	/	/
O=[N+]([O-])c1ccc(O)c(C=Nc2ccc3nc(-c4ccccc4)[nH]c3c2)c1	.	.	.	66.7	.
Cc1c(Br)cccc1NC(=O)c1sccc1-n1cccc1	.	.	.	/	.
CC1=NN(C(N)=S)C(=O)C1N=Nc1ccc(O)cc1 (configuration not stated)	.	.	.	/	.
SMILES	GASC-1 inh	SR-BI DiI-HDL act	FXN GAA850 act	AHR act	SR-BI HDL uptake
C=CCNC(=O)CSCc1ccc(Br)cc1	.	.	.	.	.
CC(C)C[C@@]12C(=O)N(c3cccc(Cl)c3)C(=O)N1[C@H](c1ccc(Cl)cc1)[C@@H]1C(=O)N(C3CCCCC3)C(=O)[C@@H]12	.	.	.	.	.
O=C(c1cnn2c(C(F)(F)F)cc(-c3ccccc3)nc12)N1CCCCC1c1cccnc1 (configuration not stated)	.	.	.	50	.
C#CCOc1ccc(/C=N/O)cc1Cl	.	84	.	.	.
O=C(OCc1ccccc1)c1cccc(-c2nnc(-c3ccccc3)o2)c1	.	62	.	.	.
COc1ccc(-c2nc(C#N)c(NCc3ccc(F)cc3)o2)cc1OC	.	.	.	.	74
NC(=O)c1ccc(-c2noc(-c3ccccc3F)n2)cc1	.	.	.	.	.
CSCCC(NC(=O)c1ccccc1Cl)C(=O)Nc1ccncc1 (configuration not stated)	/	.	.	/	.
O=C(N/N=C/c1ccccn1)c1cc(-c2ccc(Cl)cc2)nc2ccccc12	.	.	.	50	107
CC(=O)c1cccc(NC(=O)c2csc3c2CCCCC3)c1	.	.	.	.	.
O=C(Nc1ncc2c(n1)-c1ccccc1OC2)c1ccc(F)cc1	.	.	.	55.5	.

Assay outcomes: PubChem, several laboratories
